Hits are enriched below; roughly 3.4% of the tested compounds scored in any of these assays.
M1 ag: human M1 muscarinic receptor agonists, primary screen, Fluo-8 calcium fluorescence, CHO-K1 cells, HTS; Muscarinic acetylcholine receptor M1 (Homo sapiens), P11229; CHO-K1 hM1, agonist mode; 0% DMSO, 100% acetylcholine EC100; activation, % at 3 µM; 360,000 compounds, 0.33% hits; AID 588814, 2011;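 active = activation above the run's mean compound activation plus 3 SD, cut at about 16% in these data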;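 note: peak over basal fluorescence ratio within a 140 s kinetic read after compound addition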
Target sequence (P11229 whole entry, looked up): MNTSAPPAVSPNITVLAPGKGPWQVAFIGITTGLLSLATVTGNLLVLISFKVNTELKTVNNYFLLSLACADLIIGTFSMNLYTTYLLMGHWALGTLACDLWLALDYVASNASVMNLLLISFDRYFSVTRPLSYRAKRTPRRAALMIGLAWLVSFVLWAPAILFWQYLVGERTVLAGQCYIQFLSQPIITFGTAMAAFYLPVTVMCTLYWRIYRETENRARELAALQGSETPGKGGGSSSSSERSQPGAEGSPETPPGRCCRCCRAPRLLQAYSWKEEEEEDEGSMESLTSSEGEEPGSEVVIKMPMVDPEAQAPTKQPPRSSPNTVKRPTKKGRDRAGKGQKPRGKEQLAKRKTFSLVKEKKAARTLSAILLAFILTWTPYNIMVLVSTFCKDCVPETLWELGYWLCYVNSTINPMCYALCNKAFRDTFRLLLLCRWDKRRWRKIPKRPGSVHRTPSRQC
TAAR1 agonist: human TAAR1 agonists, primary screen, Fluo-8 calcium fluorescence, CHO RD-HGA16 cells | Trace amine-associated receptor 1 (Homo sapiens), Q96RJ0 | vehicle wells 0%, saturating PEA agonist 100% | activation, % at 3 µM | 360,000 compounds, 0.99% hits | AID 624467, 2012;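 active = activation above the mean activation of all test compounds in the run plus 3 SD, cut at about 38% in these data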
Target sequence (Q96RJ0 whole entry, looked up): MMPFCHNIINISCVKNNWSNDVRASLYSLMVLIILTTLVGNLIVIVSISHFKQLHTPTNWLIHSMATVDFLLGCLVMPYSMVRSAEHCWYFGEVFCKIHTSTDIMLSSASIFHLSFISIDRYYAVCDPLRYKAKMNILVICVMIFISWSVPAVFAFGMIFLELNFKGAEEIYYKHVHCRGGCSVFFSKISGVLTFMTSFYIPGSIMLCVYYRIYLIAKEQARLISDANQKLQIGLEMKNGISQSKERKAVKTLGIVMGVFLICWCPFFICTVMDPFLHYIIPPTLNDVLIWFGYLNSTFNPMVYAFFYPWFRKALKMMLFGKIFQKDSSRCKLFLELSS
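Signal – calcium-sensitive Fluo-8 signal, excitation 470-495, emission 515-575 nm · System – RD-HGA16 (CHO) cells co-expressing Gα16 and hTAAR1 · Incubation – 17-24 h seeding, 75 min 37 °C dye, 30 min RT · Compound dosing – 3 µM single concentration · Repeats – no replicates (n 1)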
CHRM1 PAM: human M1 muscarinic receptor positive allosteric modulators, primary screen, CHO-K1 cells, Fluo-8 calcium fluorescence, 1536-well | Muscarinic acetylcholine receptor M1 (Homo sapiens), P11229 | CHO-K1 hM1, ACh EC20; 0% = ACh EC20, 100% = maximal ACh | activation, % at 3 µM | 360,000 compounds, 0.088% hits; in the data active = activation above about 19%, passing the limit was not always enough
TAAR1 antagonist: human TAAR1 antagonists, primary screen, Fluo-8 calcium fluorescence, CHO RD-HGA16 cells; Trace amine-associated receptor 1 (Homo sapiens), Q96RJ0; inhibition, % at 3 µM; 360,000 compounds, 1.5% hits; AID 624466, 2012; antagonist;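 active = inhibition above a per-plate cutoff, the mean inhibition of test compounds on that plate plus 3 SD, cut at about 49% in these data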;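 note: 0% = DMSO plus EC80 beta-PEA response and 100% = DMSO alone without agonist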
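Test system: hTAAR1-expressing CHO RD-HGA16 cells, Gα16-coupled; Probe or stimulus: EC80 β-phenethylamine stimulus; Compound dosing: single nominal final test compound concentration of 3 µM; Timing: 140 s kinetic read after compound, 140 s after agonist; Signal: Fluo-8 calcium-sensitive fluorescence; Measure: % inhibition of agonist calcium response; Controls: DMSO and EC80 PEA controls.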
M1 antag: human M1 muscarinic receptor antagonists, primary screen, CHO-K1 cells, Fluo-8 calcium fluorescence, 1536-well | Muscarinic acetylcholine receptor M1 (Homo sapiens), P11229 | inhibition, % at 3 µM | CHO-K1 hM1, ACh EC80 antagonist | 360,000 compounds, 1.3% hits | AID 588852, 2011;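 active = percent inhibition above its own plate's cutoff, namely the mean of that plate's compound wells plus 3 SD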;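 note: peak over basal fluorescence ratio during 140 s after agonist addition; 0% = ACh EC80 plus DMSO and 100% = DMSO alone without agonist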
nonsel antag count: nonselective antagonists in TAAR1 counter-screen cells, counter-screen for hTAAR1 antagonist project, cell-based, fluorescence, calcium | shares compounds with TAAR1 antagonist | counterscreen cell line, antagonist mode | inhibition, % at 3 µM | 2,400 compounds, 77% hits | AID 651780, 2012; in the data active = inhibition above about 22%;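 note: CHO-Ga16 host cells stimulated with ATP at an EC80 level; 0% = agonist EC80 plus vehicle and 100% = vehicle without agonist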
TAAR1 antag conf: human TAAR1 antagonists, retest of hits, confirmation, cell-based, fluorescence; shares compounds with TAAR1 antagonist; TAAR1-expressing cells, fluorescence antagonist read-out; inhibition, % at 3 µM; 2,400 compounds, 40% hits; in the data active = inhibition above about 49%;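 note: CHO-Ga16 host cells challenged with agonist PEA near its EC80; 0% = agonist at EC80 plus vehicle and 100% = vehicle with no agonist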
Ga16 ag counter-1: calcium activation in Ga16-expressing cells, counter-screen for TAAR1 antagonist project, cell-based, fluorescence; activation, % at 3 µM; agonist counterscreen; shares compounds with TAAR1 antagonist; 2,400 compounds, 18% hits; AID 651953, 2012; in the data active = activation above about 12%;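 note: 0% = vehicle wells and 100% = saturating stimulus response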
TAAR1 ag count: TAAR1 activation by candidate antagonists – cell-based, fluorescence, counter-screen for TAAR1 antagonist project; shares compounds with TAAR1 antagonist; hTAAR1 cell line, agonist mode; activation, % at 3 µM; 2,400 compounds, 2% hits; in the data active = activation above about 37%;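 note: CHO cells stably expressing TAAR1 with calcium dye readout; 0% = DMSO vehicle and 100% = full agonist response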
TAAR1 ag conf: human TAAR1 agonists, retest of hits, confirmation, Fluo-8 calcium fluorescence, CHO RD-HGA16 cells. shares compounds with TAAR1 agonist. scaled: DMSO 0%, maximal phenethylamine 100%. activation, % at 3 µM. 2,400 compounds, 82% hits. AID 651783, 2012;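 active = activation above a cutoff set at the run's mean compound activation plus 3 SD, cut at about 39% in these data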
Ga16 ag counter-2: nonselective calcium mobilization agonists, CHO-Ga16 cells, counter-screen for hTAAR1 agonist project, cell-based, fluorescence, CHO-Ga16 parental line | AID 651787, 2012 | 2,400 compounds, 50% hits | activation, % at 3 µM | shares compounds with TAAR1 agonist | Fluo-8 calcium fluorescence; normalized to maximal ATP response, DMSO zero;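 active = activation above the run cutoff, the mean activation over all tested wells plus 3 SD, cut at about 12% in these data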;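 note: 0% = DMSO wells and 100% = maximal ATP response on the peak over basal ratio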
TAAR1 desens: TAAR1 desensitization by agonist hits, confirmation, counter-screen for TAAR1 agonist project, cell-based, fluorescence, tachyphylaxis; inhibition, % at 3 µM; 2,400 compounds, 46% hits; shares compounds with TAAR1 agonist; CHO RD-HGA16 hTAAR1, Fluo-8 calcium, beta-PEA response inhibition; AID 651951, 2012;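 active = inhibition above the run cutoff, the mean inhibition of all test compounds plus 3 SD, cut at about 49% in these data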;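 note: beta-PEA stimulus applied at its EC80; loss of beta-PEA calcium signal after compound pretreatment read as receptor desensitization; 0% = DMSO with beta-PEA at EC80 and 100% = DMSO alone without agonist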
Ga16 antag count: inhibition of ATP-evoked calcium response in CHO-Ga16 cells, counter-screen for TAAR1 agonist project, cell-based, fluorescence; shares compounds with TAAR1 agonist; CHO-Ga16 ATP-induced calcium, Fluo-8 fluorescence; inhibition, % at 3 µM; 2,400 compounds, 39% hits; AID 651952, 2012;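 active = inhibition above the plate's mean compound inhibition plus 3 SD, computed per plate, cut at about 22% in these data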;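 note: 0% = EC80 ATP with DMSO and 100% = DMSO wells without ATP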
An asterisk follows results filed as active.

Screening CCC1(Oc2ccccc2)C(=O)NC(=O)NC1=O returned M1 ag -2.5, TAAR1 agonist 1.6, CHRM1 PAM 13.4, TAAR1 antagonist 2.4 and M1 antag -20.5.
`NCC(=O)c1ccccc1` gave M1 ag 3.5, TAAR1 agonist 88.8*, CHRM1 PAM -1.2, TAAR1 antagonist 52.7*, M1 antag -20.9, TAAR1 ag conf 89.1*, Ga16 ag counter-2 6.8, TAAR1 desens 87.9* and Ga16 antag count 1.6.
COc1cccc(C(c2nnnn2-c2c(C)cccc2C)N2CCC(n3c(=O)[nH]c4ccccc43)CC2)c1OC (stereo not given) was read as M1 ag -2.1, TAAR1 agonist 1.0, CHRM1 PAM -5.9, TAAR1 antagonist 31.4 and M1 antag 2.1.
`Cc1ccc(N2Cc3ccccc3-n3nncc3C2)cc1` gave TAAR1 agonist -0.2 and TAAR1 antagonist -15.8.
`Cc1ccc(OC(=O)N(C)C[C@@H]2OCc3cnnn3CCCC(=O)N([C@@H](C)CO)C[C@H]2C)cc1` gave M1 ag -5.6, TAAR1 agonist 2.4, CHRM1 PAM 8.6, TAAR1 antagonist -20.6 and M1 antag -17.1.
Screening Cc1nn(Cc2ccccc2)c(Cl)c1C(=O)O returned M1 ag -3.3, TAAR1 agonist 0.6, CHRM1 PAM 8.7, TAAR1 antagonist 2.3 and M1 antag -8.0.
O=C(NCCN1CCC2(CC1)C(=O)NCN2c1ccccc1)c1ccc(Cl)c(Cl)c1 was read as TAAR1 agonist 113.2*, TAAR1 antagonist 106.1*, TAAR1 ag conf 124.3*, Ga16 ag counter-2 94.8*, TAAR1 desens 106.8* and Ga16 antag count 102.8*.
For Nc1cc(C(=O)Nc2ccccc2F)ccc1N1CC2CC(C1)c1cccc(=O)n1C2 (stereo not given) the results were M1 ag 1.7, TAAR1 agonist 3.8, CHRM1 PAM 13.0, TAAR1 antagonist -15.1 and M1 antag -21.3.
`CCC(c1nnnn1Cc1ccccc1)N1CCC(n2c(=O)[nH]c3ccccc32)CC1` (stereo not given) gave M1 ag -2.4, TAAR1 agonist 23.9, CHRM1 PAM -12.7, TAAR1 antagonist 72.2*, M1 antag 16.3, nonsel antag count 35.4*, TAAR1 antag conf 55.8*, Ga16 ag counter-1 10.5 and TAAR1 ag count 13.6.
Screening O=c1[nH]c2ccccc2n1C1CCN(C(c2ccnc3ccccc23)c2nnnn2-c2ccc3c(c2)OCCO3)CC1 (stereo not given) returned M1 ag -0.2, TAAR1 agonist 18.4, CHRM1 PAM 3.1, TAAR1 antagonist 66.2*, M1 antag -11.9, nonsel antag count 10.8, TAAR1 antag conf 48.0, Ga16 ag counter-1 12.9* and TAAR1 ag count 47.9*.
CC1CN=C(NC(C)c2ccccc2)S1 (stereo not given) was read as M1 ag -9.5, TAAR1 agonist 5.4, CHRM1 PAM 2.7, TAAR1 antagonist -5.8 and M1 antag 2.4.
Screening Cc1cc(C)cc(N2C(=O)NC(=O)/C(=C\c3cccn3-c3ccc(Cl)cc3)C2=O)c1 returned M1 ag 0.6, TAAR1 agonist 50.5*, CHRM1 PAM 8.2, TAAR1 antagonist 32.4, M1 antag -12.7, TAAR1 ag conf 37.3, Ga16 ag counter-2 12.5*, TAAR1 desens 36.0 and Ga16 antag count 20.2.
O=C1NC(=O)C(Cc2ccccc2)(Cc2ccccc2)C(=O)N1Cc1ccccc1 was read as M1 ag 10.8, TAAR1 agonist -0.3, CHRM1 PAM 19.9, TAAR1 antagonist 59.9*, M1 antag -2.8, nonsel antag count 12.6, TAAR1 antag conf 34.5, Ga16 ag counter-1 0.7 and TAAR1 ag count 3.6.
For O=c1[nH]c2ccccc2n1C1CCN(Cc2ccc(-c3nc4ccccc4nc3-c3ccccc3)cc2)CC1 the results were TAAR1 agonist 0.0 and TAAR1 antagonist 37.7.
For Cc1cc(N2CCNC[C@@H]2C)ccc1N1CC[C@@H](O)C1 the results were TAAR1 agonist 2.7 and TAAR1 antagonist -27.7.
COC(=O)C1=C(c2ccc(OCc3ccccc3)cc2)C[C@@H]2CC[C@H]1N2C(=O)NCCc1ccc(F)cc1 was read as M1 ag -6.4, TAAR1 agonist 9.4, CHRM1 PAM -8.1, TAAR1 antagonist -4.4 and M1 antag 4.2.
Screening COc1cc(/C=C/[N+](=O)[O-])ccc1O returned M1 ag -2.1, TAAR1 agonist 14.2, CHRM1 PAM 1.6, TAAR1 antagonist 5.7 and M1 antag 6.9.
